High-throughput results from PubChem.
RanGTP-Impb inh: inhibitors of RanGTP-importin-beta interaction, primary screen, biochemical, FRET, CFP-Ran, YFP-importin-beta, homogeneous. 300,000 compounds, 1.1% hits. AID 2216, 2009. cell-free CFP-Ran/YFP-importin-beta FRET ratio. Ran GTPase (GTP-bound) - importin-beta complex. inhibition, % (test concentration not listed);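 active = more than half of the replicate wells show a fall in the fluorescence ratio signal beyond about 16%, limit read from the data, passing the limit was not always enough; inconclusive = exactly half of the replicate wells pass the set limit; inactive = fewer than half of replicates pass the limit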
Hck-Nef inh: inhibitors of Nef-activated human Hck kinase, primary screen, biochemical, Z-Lyte FRET, 384-well, Hck-YEEI; Recombinant Hck-YEEI plus Nef, Z-Lyte FRET kinase assay; Tyrosine-protein kinase HCK (Homo sapiens), P08631; 220,000 compounds, 0.68% hits; inhibition, % at 20 µM; AID 463187, 2010;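 active = Hck-Nef kinase inhibition above about 50%, limit read from the data; inactive = inhibition below that limit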
Target sequence (P08631 whole entry, looked up): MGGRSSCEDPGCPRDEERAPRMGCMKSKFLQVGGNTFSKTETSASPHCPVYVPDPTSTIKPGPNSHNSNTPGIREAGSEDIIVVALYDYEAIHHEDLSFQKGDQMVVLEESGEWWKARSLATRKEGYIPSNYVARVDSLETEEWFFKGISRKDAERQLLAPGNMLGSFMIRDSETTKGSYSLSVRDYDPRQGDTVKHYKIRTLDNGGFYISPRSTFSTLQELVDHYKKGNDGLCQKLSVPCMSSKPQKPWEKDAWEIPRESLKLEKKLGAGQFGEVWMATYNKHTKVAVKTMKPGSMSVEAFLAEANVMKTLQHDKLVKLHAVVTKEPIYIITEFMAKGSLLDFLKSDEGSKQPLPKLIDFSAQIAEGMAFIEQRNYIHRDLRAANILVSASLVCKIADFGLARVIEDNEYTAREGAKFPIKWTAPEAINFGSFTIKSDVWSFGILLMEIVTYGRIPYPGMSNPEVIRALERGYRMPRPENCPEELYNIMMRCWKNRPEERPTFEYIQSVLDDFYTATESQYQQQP
Tb hexokinase: Trypanosoma brucei hexokinase 1 inhibitors, primary screen, biochemical, G6PDH-coupled NADH absorbance, MLSCN library; inhibition, % at 10 µM; recombinant TbHK1, G6PDH-coupled NADH A340; 220,000 compounds, 0.11% hits; AID 1430, 2008;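 active = inhibition of 50% or more in the single-dose primary screen; inactive = inhibition below 50%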
Runt-SMMHC FRET: inhibitors of RUNX1 Runt–CBFb-SMMHC binding, primary screen, biochemical, FRET, Cerulean-Runt, Venus-CBFb-SMMHC, uHTS | Runt-related transcription factor 1 (Homo sapiens) + Core-binding factor subunit beta … | Cerulean-Runt/Venus-CBFb-SMMHC FRET ratio 530/480, 1 h | inhibition, % at 20 µM | 220,000 compounds, 0.74% hits;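 active = mean inhibition across duplicate retests at 20 µM reaching about 50%, limit read from the data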;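 also: inhibitors lower the FRET ratio by blocking Runt binding to CBFb-SMMHC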
Runt-CBFb FRET: inhibitors of RUNX1 Runt–CBFb binding, primary screen, biochemical, FRET, Cerulean-Runt, Venus-CBFb, uHTS; inhibition, % at 20 µM; Cerulean-Runt/Venus-CBFb FRET ratio 530/480, 1 h; Runt-related transcription factor 1 (Homo sapiens) + Core-binding factor subunit beta …; 220,000 compounds, 0.46% hits;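 active = inhibition over about 50% at 20 µM in the single-dose screen, limit read from the data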
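Measured by: fluorescence energy transfer, 422 nm excitation, 530/480 nm emission; Assay system: Cerulean-Runt domain; Medium: Tris pH 7.5 buffer with BSA; Measure: loss of energy transfer signal; Controls: 5 µM unlabeled CBFb as full-inhibition high control; Incubation: protein complex preformed 1 h, compound exposure 1 h, room temperature, dark.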
A number is an active result; n = inactive; u = inconclusive; x = no result given. Compounds with a hit are over-represented: about 1.9% of the library has one in this group of screens.

SMILES	RanGTP-Impb inh	Hck-Nef inh	Tb hexokinase	Runt-SMMHC FRET	Runt-CBFb FRET
c1ccc2c(Nc3nncs3)c3ccccc3nc2c1	59	n	n	n	n
Cc1cccn2c(=O)c3cc(C(=O)NCCc4ccccc4)c(=N)n(CC4CCCO4)c3nc12 (stereo not drawn)	181	x	x	x	x
C=CCC(CC=C)(NC(=O)c1ccccc1C)c1ccccc1	n	n	n	n	n
CCc1c(C)c(C#N)c2[nH]c3ccccc3n2c1=S	n	n	n	84.0	n
CN(C(=S)NC1=CCS(=O)(=O)C1)C1CCCCC1	n	n	n	n	n
Cc1ccc2nc(N3CCN(C(=O)CCC(=O)O)CC3)nc(-c3ccccc3)c2c1	30	x	x	x	x
CCn1nc(NC(=O)c2ccncc2)c2cc3cccc(C)c3nc21	u	n	n	n	n
CC1CN(CC(O)COc2ccc(C#N)cc2)CCN1CC(O)COc1ccc(C#N)cc1 (stereo not drawn)	n	x	x	x	x
COc1ccc(NS(=O)(=O)c2cc3c(cc2C)N(C(C)=O)CCO3)cc1OC	n	x	x	x	x
CN1CCN(c2nc3ccccn3c(=O)c2/C=C(\C#N)S(=O)(=O)c2ccc(Cl)cc2)CC1	97	n	n	n	n
CN1CCc2nc(NC(=O)c3cccc(S(=O)(=O)N4CCc5ccccc54)c3)sc2C1	48.1	n	n	84.5	n
O=C(Nc1ccc2c(c1)OCO2)c1ccc(S(=O)(=O)NCC2CCCO2)cc1 (stereo not drawn)	n	n	n	n	n
O=C(O)CCCC(=O)N1CCN(c2nc(-c3ccccc3)c3ccccc3n2)CC1	20	n	n	n	n
c1ccc2[nH]c(SN3CCOCC3)nc2c1	x	n	n	62	n
N#CC1=C(N)SC(N)=C(C#N)C1c1ccc(C(F)(F)F)cc1	24	n	n	n	n
COC(=O)C1=C2c3[nH]c4ccccc4c3CCN2C(=O)CC1	n	x	x	x	x
COc1ccc(N=Cc2c[nH][nH]c2=O)cc1	n	n	n	n	n
N#Cc1cccc(NC(=S)Nc2ccccc2)c1	n	n	n	n	n
N#Cc1ccc(NC(=O)COC(=O)CCc2nc3ccccc3c(=O)[nH]2)cc1	n	n	n	n	n
Cc1cccc2cc(C#N)c(NCCNS(=O)(=O)c3ccccc3)nc12	n	n	n	58.2	n
COc1ccc(C)cc1NC(=O)c1cc2c(=O)n3ccccc3nc2n1C	x	n	n	92	n
Cc1cccc(C)c1NC(=O)CSc1nnc(CCCCCNC(=O)OC(C)(C)C)o1	n	n	n	n	n
Cn1c(=N)c(S(=O)(=O)c2ccc(Cl)cc2)cc2c(=O)n3ccccc3nc21	x	n	n	x	x
CC(C)c1ccc(C(C(=O)NC2CCCC2)N(C(=O)c2csnn2)C2CC2)cc1 (stereo not drawn)	n	x	x	x	x
N#C/C(=C\c1c(N2CCC(C(N)=O)CC2)nc2ccccn2c1=O)C(=O)NCc1ccco1	n	n	n	107	128
SMILES	RanGTP-Impb inh	Hck-Nef inh	Tb hexokinase	Runt-SMMHC FRET	Runt-CBFb FRET
Cc1ccc(NC(=O)C2CCN(S(=O)(=O)c3c(C)noc3/C=C/c3ccco3)CC2)nc1	n	n	n	n	n
CCN(CC(=O)NCc1ccc(F)cc1)CC(=O)Nc1ccc(S(=O)(=O)N2CCCC2)cc1	17	n	n	n	n
Cc1cc(C)c(C#N)c(SC(F)F)n1	98	n	n	n	n
CCCc1cc(=O)oc2c(CN3CCN(C)CC3)c(O)ccc12	n	x	x	x	x
COc1ccccc1CNC(=O)Cn1cc([N+](=O)[O-])ccc1=O	n	x	x	x	x
COc1ccc(OC)c(C2C3=C(CCCC3=O)Nc3nnnn32)c1 (stereo not drawn)	n	n	n	n	n
COc1ccccc1NC1=CC(=O)CC(c2ccccc2)C1 (stereo not drawn)	55	n	n	n	n
Cc1c(Cc2ccccc2)c(NCCN(C)C)n2c(nc3ccccc32)c1C#N	26	n	n	81	n
Cc1cc(Nc2c(C)n(C)n(-c3ccccc3)c2=O)n2c(nc3cc(F)c(F)cc32)c1C#N	96	n	n	n	n
CN1CC=C2C(C#N)=C(N)C(C#N)(C#N)[C@H](c3cccs3)[C@H]2C1	55	n	n	75	n
N#Cc1cc(NC(=O)c2ccc(F)cc2)c(=O)n2c1[nH]c1ccccc12	26	n	n	n	n
CCc1ccc(/C=C2\Oc3c(ccc(O)c3CN3CCN(C)CC3)C2=O)cc1	u	n	n	81	n
Cc1cccc(N/C(N)=N/c2nc(C(F)(F)F)cc(=O)[nH]2)c1C	n	n	n	n	n
Cc1c(Cc2ccccc2)c(=O)oc2cc(O)cc(O)c12	n	n	n	63.2	n
COc1cccc(NC(=O)C2CCN(C(=O)[C@@H]3Cc4ccccc4CN3)CC2)c1	n	x	x	x	x
O=C(NCC1CCCO1)c1ccc2c(c1)N(Cc1ccccc1)C(=O)CS2 (stereo not drawn)	n	x	x	x	x
Cc1ccc(S(=O)(=O)NCc2ccc(C(=O)N3CCN(c4ccccn4)CC3)cc2)cc1	n	n	n	n	n
CN1CCN(Cc2c(O)c(Cl)cc3c(-c4ccccc4)cc(=O)oc23)CC1	n	n	n	n	n
CC(C(=O)NCc1ccccc1Cl)N1C(=O)c2ccccc2C1=O (stereo not drawn)	n	x	x	x	x
Cc1cnc(NC(=O)/C=C/c2ccc(Br)o2)s1	n	n	n	n	n
Cc1ccc(OCC(=O)N2N=C(c3ccncc3)CC2(O)C(F)(F)F)cc1C (stereo not drawn)	n	n	n	n	n
Cc1ccc(-c2c(C(=O)NNC(=S)NCC3CCCO3)csc2C)cc1 (stereo not drawn)	n	n	n	n	n
CCOc1ccccc1NC(=O)Cn1c(=O)n(-c2ccc(OC)cc2OC)c(=O)c2c(C)c(C(=O)N(CC)CC)sc21	n	n	n	n	n
CC(OC(=O)CC(NC(=O)c1ccccc1Cl)c1ccccc1)C(=O)Nc1cccc(Cl)c1Cl (stereo not drawn)	n	n	n	n	n
COc1ccc(-n2c(SCc3ccccn3)nc3c(c2=O)SCC3)cc1OC	u	n	n	n	n
O=c1[nH]c(N/N=C\c2ccc(F)cc2)nc2ccccc12	38	n	n	n	n
Cc1nc(C)n(C(C)CNS(=O)(=O)c2ccc(Cl)cc2)n1 (stereo not drawn)	n	x	x	x	x
O=c1cc(N2CCN(c3ccccc3)CC2)[nH]c(=O)n1Cc1ccc(F)cc1	n	n	n	n	n
